In the library only some 1.7% were active in any assay of this set; here they are far more common.
CAL PDZ FP-1 – CAL PDZ peptide-binding inhibitors, primary screen, biochemical, fluorescence polarization, Cer-tagged CAL PDZ, HTS; purified CAL PDZ, TMR-peptide fluorescence polarization, 1 h; inhibition, % at 20 µM; Golgi-associated PDZ and coiled-coil motif-containing protein (Homo sapiens), Q9HD26; 330,000 compounds, 0.02% hits;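 active = highest replicate inhibition of at least 40%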;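 note: plate controls were DMSO neutral control wells for no effect and unlabeled competitor peptide control wells for full effect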
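System: purified tagged CAL PDZ domain construct (CerCALP). Schedule: 1 h incubation at room temperature before polarization reading. Medium: 25 mM sodium phosphate pH 7.4, 150 mM NaCl, TCEP, IgG, Thesit. Read-out: percent inhibition from loss of millipolarization. Measured by: FP readout, S and P plane fluorescence. Probe or stimulus: fluorescent TMR peptide probe.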
CFTR F508del cor – F508del CFTR correction, initial screen, CFBE line, single point. CFBE cells, YFP halide quenching; stimulated with forskolin plus potentiator P3; % fluorescence drop versus neutral controls. activity (quench increase), % at 7.58 µM. 350,000 compounds, 0.36% hits. AID 720511, 2013;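 active = mean added fluorescence quench of at least 8% versus neutral control, with both replicates also reaching 8%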;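 note: cells transiently co-express mutant CFTR-F508del with the halide-sensitive YFP; corrector assay measuring rescue of mutant channel to the surface after 24 h compound exposure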
ARNT TACC3 PPI – disruptors of ARNT/TACC3 protein interaction, primary screen, biochemical, AlphaScreen, single concentration | AlphaScreen His-ARNT PAS-B/GST-TACC3 binding, luminescence; TACC3 fragment carries E629A point mutation | 390,000 compounds, 0.66% hits | inhibition, % at 9.99 µM;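 active = mean inhibition of replicates at least 50% and at least half of replicates each reaching 50%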;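 note: 0% = complete ARNT plus TACC3 wells and 100% = ARNT alone without TACC3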
CAL PDZ FP-2 – untagged CAL PDZ binding inhibitors, primary screen, biochemical, fluorescence polarization, HTS. Golgi-associated PDZ and coiled-coil motif-containing protein (Homo sapiens), Q9HD26. purified CAL PDZ, TMR-peptide fluorescence polarization, 1 h. inhibition, % at 24.9 µM. 300,000 compounds, 0.92% hits;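 active = mean inhibition of at least 30% with at least half of replicates also reaching 30%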;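 note: 0% = DMSO neutral control and 100% = excess unlabeled competitor peptide PRC23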
PGC1a acetyl inh – inhibitors of PGC1a acetylation signal, primary screen, cell-based, U2OS, AlphaScreen, inhibitor mode. AlphaScreen anti-acetyl-lysine; with virally co-expressed GCN5 acetyltransferase. 350,000 compounds, 0.17% hits. inhibition, % at 15.6 µM. AID 651687, 2012;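 active = every replicate shows inhibition of at least 40%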;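 note: 0% = neutral control wells and 100% = positive control wells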
miR122 inh – miR-122 Renilla sensor signal increase in Huh7, primary screen, miR-122 inhibitor project, cell-based, single point, plate reader. 340,000 compounds, 0.3% hits. activation (reporter increase), % at 12.5 µM. Huh7 miR-122 Renilla luciferase sensor, 48 h; neutral wells = 0, positive control = 100. AID 602342, 2012;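 active = mean replicate activation score at least 90 and every replicate individually at or above 90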;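 note: higher luciferase means less miR-122 activity so hits act as miR-122 inhibitors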
Numbers without * were called inactive; [ ] = another dose, or the depositor's remark.

What do the screens show for `O=C(CN1CCC(n2nnc3cc(C(F)(F)F)ccc32)CC1)Nc1ccc2c(c1)OCCO2`?
CAL PDZ FP-1: 0; ARNT TACC3 PPI: 1; CAL PDZ FP-2: 49*; PGC1a acetyl inh: -5; miR122 inh: -8

Results for O=C(CSc1nnnn1-c1ccccc1)c1ccc(O)cc1O ?
CAL PDZ FP-1: -2; CFTR F508del cor: 2; ARNT TACC3 PPI: 1; CAL PDZ FP-2: 43*; PGC1a acetyl inh: 9; miR122 inh: 9

What do the screens show for `O=C(C[C@@H]1CC[C@H]2[C@@H](COC[C@H](O)CN2C(=O)C2CC2)O1)NCc1ccncc1`?
CFTR F508del cor: -1; ARNT TACC3 PPI: -6; PGC1a acetyl inh: 10; miR122 inh: 3[16.7 µM]

What do the screens show for `CC(=NNC(N)=O)C1=C(O)C(C(C)C)NC1=O` (stereo not given)?
CAL PDZ FP-1: 0; CFTR F508del cor: 1; ARNT TACC3 PPI: 60*; CAL PDZ FP-2: -1

How did COc1ccc(NC(=O)CN(C)C(=O)c2cn(-c3ccccc3)nc2-c2cccs2)cc1 do in these assays?
CAL PDZ FP-1: -3; CFTR F508del cor: -1; ARNT TACC3 PPI: 3; CAL PDZ FP-2: -2; PGC1a acetyl inh: -2; miR122 inh: 0

How did Cc1noc(C)c1S(=O)(=O)Nc1ccc2c(c1)C(=O)N([C@@H](C)CO)C[C@H](C)[C@H](CN(C)C(=O)NC1CCCCC1)OCCCC[C@@H](C)O2 do in these assays?
CFTR F508del cor: 2; ARNT TACC3 PPI: -7; miR122 inh: -2[16.7 µM]

Results for C=CCNc1cc(F)ccc1S(=O)(=O)NCC=C ?
CAL PDZ FP-1: -1; CFTR F508del cor: 2; ARNT TACC3 PPI: -1; CAL PDZ FP-2: -8; PGC1a acetyl inh: 4; miR122 inh: 96*

How did OCCN(Cc1ccccc1)CC1CC2C=CC1C2 (stereo not given) do in these assays?
CAL PDZ FP-1: -1; ARNT TACC3 PPI: -2; PGC1a acetyl inh: -1

Results for Clc1ccc2c(c1)-c1ccccc1C1=NCCN12 ?
CFTR F508del cor: 8.3*

How did C[C@@H]1CN([C@@H](C)CO)S(=O)(=O)c2ccc(/C=C/c3ccccc3)cc2O[C@@H]1CN(C)C(=O)NC1CCCC1 do in these assays?
CFTR F508del cor: 0; ARNT TACC3 PPI: 13; PGC1a acetyl inh: -8; miR122 inh: -23[16.7 µM]

How did O=C(Nc1cccc(F)c1)N1CC(=O)N2[C@H](C1)[C@H](c1ccc(C#Cc3cccnc3)cc1)[C@@H]2CO do in these assays?
CFTR F508del cor: -6; PGC1a acetyl inh: 21

How did CC(C)CNC(=O)C1(N2C(=O)c3ccccc3C2=O)CCCC1 do in these assays?
CAL PDZ FP-1: -1; ARNT TACC3 PPI: -1; CAL PDZ FP-2: -4; miR122 inh: -11

How did Cc1cc(C)cc(NC(=O)C2CCN(S(C)(=O)=O)CC2)c1 do in these assays?
CAL PDZ FP-1: -1; CFTR F508del cor: 0; ARNT TACC3 PPI: -18; CAL PDZ FP-2: -4; PGC1a acetyl inh: -13; miR122 inh: -2

Results for CC(=O)N1CCCc2cc(S(=O)(=O)Nc3ccccc3C)ccc21 ?
CAL PDZ FP-1: -2; CFTR F508del cor: 1; ARNT TACC3 PPI: -4; CAL PDZ FP-2: -3; miR122 inh: 35

What do the screens show for `CCOCCCNC(=O)c1ccc2c(=O)n(Cc3ccc4c(c3)OCO4)c(=S)[nH]c2c1`?
CAL PDZ FP-1: 34; CFTR F508del cor: 2; ARNT TACC3 PPI: -6; CAL PDZ FP-2: 37*; PGC1a acetyl inh: -5; miR122 inh: -1

Results for Cc1ccc(C(=O)N2CCN(c3ccccc3)CC2)cc1NC(=O)c1ccco1 ?
CAL PDZ FP-1: -2; CFTR F508del cor: 1; ARNT TACC3 PPI: -7; CAL PDZ FP-2: -5

Results for CCN(C[C@H]1N[C@H](CO)[C@@H]1c1ccc(-c2cccc(F)c2)cc1)C(=O)COC ?
CFTR F508del cor: 6; ARNT TACC3 PPI: -5; PGC1a acetyl inh: -19; miR122 inh: -6[16.7 µM]

How did CC(=O)NC(c1cccs1)c1cc(F)c2cccnc2c1O (stereo not given) do in these assays?
CAL PDZ FP-1: -2; CFTR F508del cor: 0; ARNT TACC3 PPI: 56*; CAL PDZ FP-2: -1

What do the screens show for `CCCC(=O)Nc1ccc(NC(=O)c2ccccc2Cl)nc1`?
ARNT TACC3 PPI: 0; CAL PDZ FP-2: 41*; PGC1a acetyl inh: -17; miR122 inh: 9

What do the screens show for `O=C(CN1CCCc2ccccc21)NC(=O)NC1CCCCC1`?
CAL PDZ FP-1: -1; CFTR F508del cor: 1; ARNT TACC3 PPI: -1; CAL PDZ FP-2: 82*; PGC1a acetyl inh: -4

What do the screens show for `Cc1noc(C)c1NC(=O)N(C)C[C@H]1Oc2c(NC(=O)CCCCCC(=O)Nc3ccccc3N)cccc2C(=O)N([C@@H](C)CO)C[C@@H]1C`?
CFTR F508del cor: -2; PGC1a acetyl inh: 1

Results for O=C1CC2c3ccccc3C1C1C(=O)N(Cc3ccccc3)C(=O)C21 (stereo not given) ?
CAL PDZ FP-1: -1; CFTR F508del cor: -2; ARNT TACC3 PPI: -10; CAL PDZ FP-2: 35*; PGC1a acetyl inh: 4

What do the screens show for `COc1ccc(CN(C(=O)c2ccc(-c3ccccc3)[nH]2)C(C(=O)NCC2CCCO2)c2ccc(C)o2)cc1` (stereo not given)?
CAL PDZ FP-1: -4; ARNT TACC3 PPI: -2; CAL PDZ FP-2: -7; PGC1a acetyl inh: 11; miR122 inh: 230*

How did CCCOc1ccc(S(=O)(=O)NCCN2CCOCC2)c2ccccc12 do in these assays?
CAL PDZ FP-1: -1; ARNT TACC3 PPI: -2; PGC1a acetyl inh: -6; miR122 inh: 199*

What do the screens show for `CN(C)C(=O)[C@@H]1[C@@H](CO)[C@@H]2Cn3c(ccc(C4=CCCCC4)c3=O)[C@H]1N2Cc1ccccc1F`?
CFTR F508del cor: 1; ARNT TACC3 PPI: 2; PGC1a acetyl inh: -1; miR122 inh: 12[16.7 µM]

Results for O=C(NN=Cc1c(O)ccc2ccccc12)c1ccc2c(c1)OCO2 ?
CAL PDZ FP-1: 0; CFTR F508del cor: 3; ARNT TACC3 PPI: -1; CAL PDZ FP-2: 5

Results for CCC(=O)N1CC2(CCN(Cc3ccc(Cl)cc3)CC2)c2c([nH]c3cc(OC)ccc23)[C@H]1CO ?
CFTR F508del cor: 9.8*; PGC1a acetyl inh: -8

Screens: PubChem, Broad Institute
